Test results taken from ChEMBL document CHEMBL1687899, “Structure-activity relationships in nucleotide oligomerization domain 1 (Nod1) agonistic γ-glutamyldiaminopimelic acid derivatives” (J Med Chem, 2011).
The source made the active and inactive calls. The rule behind the calls is not given here.

Experiments:
[1] = target: T1, Nucleotide-binding oligomerization domain-containing protein 1 (Homo sapiens, UniProt Q9Y239); test: Agonist activity at human NOD-1 expressed in human HEK293 cells assessed as NF-kappaB induction by spectrophotometric analysis; type: functional, cell-based
T1 sequence (Q9Y239 whole entry): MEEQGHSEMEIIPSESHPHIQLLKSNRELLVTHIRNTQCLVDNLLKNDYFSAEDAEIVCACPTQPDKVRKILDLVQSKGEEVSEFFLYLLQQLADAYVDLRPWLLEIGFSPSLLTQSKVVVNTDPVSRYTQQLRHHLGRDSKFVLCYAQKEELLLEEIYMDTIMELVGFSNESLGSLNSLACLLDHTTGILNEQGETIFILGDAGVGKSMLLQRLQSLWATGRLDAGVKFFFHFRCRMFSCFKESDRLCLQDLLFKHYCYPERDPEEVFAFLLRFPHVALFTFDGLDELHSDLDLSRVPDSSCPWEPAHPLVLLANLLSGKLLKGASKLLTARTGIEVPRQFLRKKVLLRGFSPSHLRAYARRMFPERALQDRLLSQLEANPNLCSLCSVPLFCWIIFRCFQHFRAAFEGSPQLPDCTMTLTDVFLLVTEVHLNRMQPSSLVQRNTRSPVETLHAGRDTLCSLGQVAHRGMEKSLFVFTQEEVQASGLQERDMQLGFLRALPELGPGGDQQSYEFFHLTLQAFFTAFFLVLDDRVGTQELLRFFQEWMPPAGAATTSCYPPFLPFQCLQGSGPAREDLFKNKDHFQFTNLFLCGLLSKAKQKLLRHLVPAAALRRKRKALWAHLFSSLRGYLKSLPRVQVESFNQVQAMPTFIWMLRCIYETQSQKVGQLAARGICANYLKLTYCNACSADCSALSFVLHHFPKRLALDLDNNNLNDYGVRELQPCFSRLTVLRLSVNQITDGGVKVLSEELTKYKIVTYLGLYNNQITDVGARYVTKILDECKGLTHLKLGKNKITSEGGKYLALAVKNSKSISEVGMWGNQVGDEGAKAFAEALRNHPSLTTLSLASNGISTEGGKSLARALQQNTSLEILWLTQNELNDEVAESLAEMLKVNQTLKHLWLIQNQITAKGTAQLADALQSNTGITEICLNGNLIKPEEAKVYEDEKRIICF
Summary of the method: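 HEK-Blue cells (HEK293 stably transfected with human Nod1 and an NF-κB/AP-1-inducible secreted alkaline phosphatase reporter) were kept in selection medium with zeocin and normocin. Cells at ~10^5 cells/mL were grown to confluency and then given graded compound concentrations. Supernatant sAP was read spectrophotometrically at 620 nm with an alkaline phosphatase-specific chromogen.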

PBMC [2] = test: Upregulation of interleukin 1F10 in human PBMC at 20 ug/ml after 2 hrs; type: functional
Summary of the method: (§1)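 PBMCs were isolated from fresh heparin-anticoagulated human blood and stimulated with compound at 20 μg/mL for 2 h. Total RNA was extracted from treated and negative-control PBMC samples for transcriptomal profiling.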

[3] = target: Triggering receptor expressed on myeloid cells 1 (Homo sapiens) (UniProt Q9NP99); test: Induction of TREM-1-mediated dendritic cell maturation in human PBMC at 20 ug/ml; summary of the method: as §1
Triggering receptor expressed on myeloid cells 1 (Homo sapiens), sequence (Q9NP99 whole entry, looked up): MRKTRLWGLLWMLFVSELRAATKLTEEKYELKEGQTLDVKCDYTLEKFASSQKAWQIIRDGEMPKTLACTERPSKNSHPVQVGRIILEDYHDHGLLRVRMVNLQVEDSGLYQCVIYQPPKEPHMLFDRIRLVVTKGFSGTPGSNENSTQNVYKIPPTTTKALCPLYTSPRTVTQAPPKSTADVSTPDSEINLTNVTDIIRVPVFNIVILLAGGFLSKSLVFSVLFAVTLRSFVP

PBMC [4] = test: Upregulation of interleukin 24 in human PBMC at 20 ug/ml after 2 hrs; type: functional; summary of the method: as §1
[5] = target: Triggering receptor expressed on myeloid cells 1 (Homo sapiens) (UniProt Q9NP99); test: Induction of TREM-1-mediated activation of IL-6 signaling pathway in human PBMC at 20 ug/ml; summary of the method: as §1
PBMC [6] = test: Upregulation of interleukin 1F9 in human PBMC at 20 ug/ml after 2 hrs; type: functional; summary of the method: as §1
PBMC [7] = test: Downregulation of interleukin 8RB in human PBMC at 20 ug/ml after 2 hrs; type: functional; summary of the method: as §1
[8] = target: Triggering receptor expressed on myeloid cells 1 (Homo sapiens) (UniProt Q9NP99); test: Induction of TREM-1-mediated activation of IL-10 signalling pathway in human PBMC at 20 ug/ml; summary of the method: as §1
[9] = target: Triggering receptor expressed on myeloid cells 1 (Homo sapiens) (UniProt Q9NP99); test: Induction of TREM-1-mediated activation of NF-kappaB signalling pathway in human PBMC at 20 ug/ml; summary of the method: as §1
[10] = Upregulation of CD11b expression in human […] by flow cytometry; type: functional, cell-based
Summary of the method: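 Fresh anticoagulated human whole blood was incubated with graded compound dilutions for 1 h at 37°C, with saline negative controls. Samples were chilled 15 min, then stained with anti-CD11b/Mac-1 on ice for 30 min so only surface CD11b was labelled. Erythrocytes were lysed and leukocytes fixed, then washed. Flow cytometry in single-color PE mode acquired 20,000 gated events.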

PBMC [11] = test: Upregulation of interleukin 1B in human PBMC at 20 ug/ml after 2 hrs; type: functional; summary of the method: as §1
PBMC [12] = test: Upregulation of interleukin 1alpha in human PBMC at 20 ug/ml after 2 hrs; type: functional; summary of the method: as §1
PBMC [13] = test: Upregulation of interleukin 3 in human PBMC at 20 ug/ml after 2 hrs; type: functional; summary of the method: as §1
[14] = target: Triggering receptor expressed on myeloid cells 1 (Homo sapiens) (UniProt Q9NP99); test: Induction of TREM-1-mediated activation of PPAR signalling pathway in human PBMC at 20 ug/ml; summary of the method: as §1
[15] = target: Triggering receptor expressed on myeloid cells 1 (Homo sapiens) (UniProt Q9NP99); test: Induction of TREM-1-mediated activation of TNFR2 signalling pathway in human PBMC at 20 ug/ml; summary of the method: as §1
PBMC [16] = test: Upregulation of interleukin 22 in human PBMC at 20 ug/ml after 2 hrs; type: functional; summary of the method: as §1
PBMC [17] = test: Upregulation of interleukin 6 in human PBMC at 20 ug/ml after 2 hrs; type: functional; summary of the method: as §1
PBMC [18] = test: Upregulation of interleukin 1F5 in human PBMC at 20 ug/ml after 2 hrs; type: functional; summary of the method: as §1
PBMC [19] = test: Upregulation of interleukin 1RN in human PBMC at 20 ug/ml after 2 hrs; type: functional; summary of the method: as §1
[20] = target: Triggering receptor expressed on myeloid cells 1 (Homo sapiens) (UniProt Q9NP99); test: Induction of TREM-1-mediated activation of IL-9 signalling pathway in human PBMC at 20 ug/ml; summary of the method: as §1
PBMC [21] = test: Upregulation of interleukin 18 in human PBMC at 20 ug/ml after 2 hrs; type: functional; summary of the method: as §1
PBMC [22] = test: Upregulation of interleukin 19 in human PBMC at 20 ug/ml after 2 hrs; type: functional; summary of the method: as §1
PBMC [23] = test: Upregulation of interleukin 8 in human PBMC at 20 ug/ml after 2 hrs; type: functional; summary of the method: as §1
PBMC [24] = test: Upregulation of interleukin 20 in human PBMC at 20 ug/ml after 2 hrs; type: functional; summary of the method: as §1
[25] = Upregulation of p38 MAPK expression in human […] by flow cytometry; type: functional, cell-based
Summary of the method: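 Fresh heparinized human whole blood was incubated with graded compound concentrations diluted in saline for 15 min at 37°C. Erythrocytes were lysed and leukocytes fixed in one step, then permeabilized in ice-cold methanol for 30 min. Cells were stained 60 min with PE anti-phospho-p38MAPK (pT180/pY182) or a PE IgG1 κ isotype control. Flow cytometry acquired 20,000 gated events.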

[26] = target: Triggering receptor expressed on myeloid cells 1 (Homo sapiens) (UniProt Q9NP99); test: Induction of TREM-1-mediated activation of communication between innate and adaptive immune cells in human PBMC at 20 ug/ml; type: cell-based; summary of the method: as §1
PBMC [27] = test: Upregulation of interleukin 10 in human PBMC at 20 ug/ml after 2 hrs; type: functional; summary of the method: as §1
PBMC [28] = test: Downregulation of interleukin 31RA in human PBMC at 20 ug/ml after 2 hrs; type: functional; summary of the method: as §1
[29] = target: Triggering receptor expressed on myeloid cells 1 (Homo sapiens) (UniProt Q9NP99); test: Induction of TREM-1-mediated activation of IL12 signalling and production in human PBMC at 20 ug/ml; summary of the method: as §1
[30] = target: Triggering receptor expressed on myeloid cells 1 (Homo sapiens) (UniProt Q9NP99); test: Induction of TREM-1-mediated activation of IRF by cytosolic pattern recognition receptors in human PBMC at 20 ug/ml; summary of the method: as §1
PBMC [31] = test: Upregulation of interleukin 12B in human PBMC at 20 ug/ml after 2 hrs; type: functional; summary of the method: as §1
PBMC [32] = test: Upregulation of interleukin 2RA in human PBMC at 20 ug/ml after 2 hrs; type: functional; summary of the method: as §1
[33] = target: Triggering receptor expressed on myeloid cells 1 (Homo sapiens) (UniProt Q9NP99); test: Induction of TREM-1-mediated LXR/RXR activation in human PBMC at 20 ug/ml; summary of the method: as §1
PBMC [34] = test: Upregulation of interleukin 17A in human PBMC at 20 ug/ml after 2 hrs; type: functional; summary of the method: as §1
PBMC [35] = test: Downregulation of interleukin 1RAPL1 in human PBMC at 20 ug/ml after 2 hrs; type: functional; summary of the method: as §1
PBMC [36] = test: Downregulation of interleukin 1RAP in human PBMC at 20 ug/ml after 2 hrs; type: functional; summary of the method: as §1
PBMC [37] = test: Upregulation of interleukin 17RD in human PBMC at 20 ug/ml after 2 hrs; type: functional; summary of the method: as §1
PBMC [38] = test: Downregulation of interleukin 22RA1 in human PBMC at 20 ug/ml after 2 hrs; type: functional; summary of the method: as §1
[39] = target: Triggering receptor expressed on myeloid cells 1 (Homo sapiens) (UniProt Q9NP99); test: Induction of TREM-1-mediated T-helper cell differentiation in human PBMC at 20 ug/ml; type: cell-based; summary of the method: as §1
[40] = target: Triggering receptor expressed on myeloid cells 1 (Homo sapiens) (UniProt Q9NP99); test: Induction of TREM-1-mediated activation of p38 MAPK signalling pathway in human PBMC at 20 ug/ml; summary of the method: as §1

CCCCCCCCCCCC(=O)N[C@H](CCC(=O)NCCCC[C@H](N)C(=O)O)C(=O)O
EC50 [1]: 0.96 nM

CCCCCCCCCCCC(=O)NCCCC(=O)NC(CCCC(N)C(=O)O)C(=O)O (stereo not drawn)
EC50 [1]: 0.504 nM

CCCCCCCCCCCC(=O)N[C@H](CCC(=O)NC(CCCC(NC(=N)N)C(=O)O)C(=O)O)C(=O)O (stereo partly drawn)
EC50 [1]: 0.622 nM

CCCCCCCCCCCC(=O)N[C@H](CCC(=O)NC(CCCC(N)C(=O)OCC)C(=O)OCC)C(=O)O (stereo partly drawn)
EC50 [1]: 0.145 nM

CCCCCCCCCCCC(=O)N[C@H](CCC(=O)N[C@@H](CCCCN)C(=O)O)C(=O)O
EC50 [1]: 0.57 nM

CCCCCCCCCCCNC(=O)[C@H](N)CCC(=O)NC(CCCC(N)C(=O)O)C(=O)O (stereo partly drawn)
EC50 [1]: 0.826 nM

CCCCCCCCCCCCN(CCCCCCCCCCCC)[C@H](CCC(=O)NC(CCCC(N)C(=O)O)C(=O)O)C(=O)O (stereo partly drawn)
fold change (FC) (PBMC [2]): 2.05 | Activity [3]: Active | fold change (FC) (PBMC [4]): 3.41 | Activity [5]: Active | fold change (FC) (PBMC [6]): 11.1 | fold change (FC) (PBMC [7]): 2.75 | Activity [8]: Active | Activity [9]: Active | Activity [10]: Dose-dependent effect | fold change (FC) (PBMC [11]): 4.14 | fold change (FC) (PBMC [12]): 14.34 | fold change (FC) (PBMC [13]): 5.99 | Activity [14]: Active | Activity [15]: Active | fold change (FC) (PBMC [16]): 3.87 | fold change (FC) (PBMC [17]): 29.54 | fold change (FC) (PBMC [18]): 3.15 | fold change (FC) (PBMC [19]): 4.94 | Activity [20]: Active | fold change (FC) (PBMC [21]): 2.03 | fold change (FC) (PBMC [22]): 30.39 | fold change (FC) (PBMC [23]): 2.29 | fold change (FC) (PBMC [24]): 4 | Activity [25]: Dose-dependent effect | Activity [26]: Active | fold change (FC) (PBMC [27]): 3.62 | fold change (FC) (PBMC [28]): 4.05 | Activity [29]: Active | Activity [30]: Active | fold change (FC) (PBMC [31]): 6.13 | fold change (FC) (PBMC [32]): 3.57 | Activity [33]: Active | fold change (FC) (PBMC [34]): 10.56 | fold change (FC) (PBMC [35]): 2.06 | fold change (FC) (PBMC [36]): 2.02 | fold change (FC) (PBMC [37]): 3.17 | EC50 [1]: 0.0015 nM | fold change (FC) (PBMC [38]): 3.69 | Activity [39]: Active | Activity [40]: Active

CCCCCCCCCCCCN[C@H](CCC(=O)NC(CCCC(N)C(=O)O)C(=O)O)C(=O)O (stereo partly drawn)
EC50 [1]: 0.023 nM

CCCCCCCCCCCC(=O)N[C@H](CCC(=O)N[C@H](CCCCN)C(=O)O)C(=O)O
EC50 [1]: > 100 nM

CCCCCCCCCCCOC(=O)CCCC(=O)NC(CCCC(N)C(=O)O)C(=O)O (stereo not drawn)
EC50 [1]: 0.39 nM

CCCCCCCCCCCSC(=O)[C@H](N)CCC(=O)NC(CCCC(N)C(=O)OCC)C(=O)OCC (stereo partly drawn)
EC50 [1]: 0.181 nM

CCCCCCCCCCCC(=O)N[C@H](CCC(=O)NC(CCCC(N)C(=O)O)C(=O)O)C(=O)O (stereo partly drawn)
Activity [10]: Dose-dependent effect | Activity [25]: Dose-dependent effect | EC50 [1]: 0.027 nM
